Measurements reported in ChEMBL document CHEMBL2407075, “Sulphonamido-quinoxalines: search for anticancer agent” (Eur J Med Chem, 2013).

Legend:
SK-OV-3 = assay: Growth inhibition of human SKOV3 cells at 10 uM after 48 hrs by sulforhodamine B assay; type: functional; conditions: SK-OV-3, 48 h, read-out: GI
Summary of the method: (§1)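 Single-dose screen at 10 µM across the NCI 60 panel. Cells in RPMI 1640 with 5% FBS and 2 mM L-glutamine, plated at 5000–40,000/well and preincubated 24 h at 37 °C, 5% CO2. Drug in DMSO, 48 h exposure. Fixed with TCA, stained with SRB, A515 read. Percent growth is taken relative to untreated control, and inhibition is 100 minus growth.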

HCT-15 = assay: Growth inhibition of human HCT15 cells at 10 uM after 48 hrs by sulforhodamine B assay; type: functional; conditions: HCT-15, 48 h, read-out: GI
Summary of the method: (§2)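 NCI-60 one-dose primary screen at a single 10 µM concentration. Cells in RPMI 1640 with 5% FBS, preincubated 24 h at 37 °C, 5% CO2. Drug exposure 48 h, then TCA fixation, SRB staining and absorbance at 515 nm. Percent growth calculated against time-zero and untreated control wells, then converted to percent growth inhibition.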

T47D = assay: Growth inhibition of human T47D cells at 10 uM after 48 hrs by sulforhodamine B assay; type: functional; conditions: read-out: GI; summary of the method: as §1
HT-29 = assay: Growth inhibition of human HT-29 cells at 10 uM after 48 hrs by sulforhodamine B assay; type: functional; conditions: HT-29, 48 h, read-out: GI; summary of the method: as §2
MOLT-4 = assay: Growth inhibition of human MOLT4 cells at 10 uM after 48 hrs by sulforhodamine B assay; type: functional; conditions: MOLT-4, 48 h, read-out: GI; summary of the method: as §1
SK-MEL-2 = assay: Growth inhibition of human SK-MEL-2 cells at 10 uM after 48 hrs by sulforhodamine B assay; type: functional; conditions: SK-MEL-2, 48 h, read-out: GI; summary of the method: as §1
NCI-H226 = assay: Growth inhibition of human NCI-H226 cells at 10 uM after 48 hrs by sulforhodamine B assay; type: functional; conditions: NCI-H226, 48 h, read-out: GI; summary of the method: as §1
COLO 205 = assay: Growth inhibition of human COLO205 cells at 10 uM after 48 hrs by sulforhodamine B assay; type: functional; conditions: COLO 205, 48 h, read-out: GI
Summary of the method: (§3)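 Single-dose NCI-60 prescreen at 10 µM for 48 h at 37 °C and 5% CO2, using cells grown in RPMI 1640 with 5% FBS and 2 mM glutamine. Protein was measured by SRB after TCA fixation: 10% final for adherent lines, 16% for suspension lines. Absorbance was read at 515 nm. Percent growth inhibition was obtained by subtracting percent growth from 100.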

MDA-MB-435 = assay: Growth inhibition of human MDA-MB-435 cells at 10 uM after 48 hrs by sulforhodamine B assay; type: functional; conditions: MDA-MB-435, 48 h, read-out: GI; summary of the method: as §1
RPMI-8226 = assay: Growth inhibition of human RPMI8226 cells at 10 uM after 48 hrs by sulforhodamine B assay; type: functional; conditions: RPMI-8226, 48 h, read-out: GI; summary of the method: as §1
CAKI-1 = assay: Growth inhibition of human CAKI-1 cells at 10 uM after 48 hrs by sulforhodamine B assay; type: functional; conditions: CAKI-1, 48 h, read-out: GI; summary of the method: as §3
NCI-H322M = assay: Growth inhibition of human NCI-H322M cells at 10 uM after 48 hrs by sulforhodamine B assay; type: functional; conditions: read-out: GI; summary of the method: as §1
M14 = assay: Growth inhibition of human M14 cells at 10 uM after 48 hrs by sulforhodamine B assay; type: functional; conditions: M14, 48 h, read-out: GI; summary of the method: as §1
NCI-H522 = assay: Growth inhibition of human NCI-H522 cells at 10 uM after 48 hrs by sulforhodamine B assay; type: functional; conditions: NCI-H522, 48 h, read-out: GI; summary of the method: as §1
786-0 = assay: Growth inhibition of human 786-0 cells at 10 uM after 48 hrs by sulforhodamine B assay; type: functional; conditions: 786-0, 48 h, read-out: GI; summary of the method: as §3
SR = assay: Growth inhibition of human SR cells at 10 uM after 48 hrs by sulforhodamine B assay; type: functional; conditions: read-out: GI; summary of the method: as §1
KM12 = assay: Growth inhibition of human KM12 cells at 10 uM after 48 hrs by sulforhodamine B assay; type: functional; conditions: KM12, 48 h, read-out: GI; summary of the method: as §1
SNB-19 = assay: Growth inhibition of human SNB19 cells at 10 uM after 48 hrs by sulforhodamine B assay; type: functional; conditions: SNB-19, 48 h, read-out: GI; summary of the method: as §1
[1] = Growth inhibition of human NCI-ADR-RES cells at 10 uM after 48 hrs by sulforhodamine B assay; type: functional; conditions: read-out: GI; summary of the method: as §1
OVCAR-3 = assay: Growth inhibition of human OVCAR3 cells at 10 uM after 48 hrs by sulforhodamine B assay; type: functional; conditions: OVCAR-3, 48 h, read-out: GI; summary of the method: as §1
NCI-H23 = assay: Growth inhibition of human NCI-H23 cells at 10 uM after 48 hrs by sulforhodamine B assay; type: functional; conditions: NCI-H23, 48 h, read-out: GI; summary of the method: as §1
HCT-116 = assay: Growth inhibition of human HCT116 cells at 10 uM after 48 hrs by sulforhodamine B assay; type: functional; conditions: HCT-116, 48 h, read-out: GI; summary of the method: as §2
ACHN = assay: Growth inhibition of human ACHN cells at 10 uM after 48 hrs by sulforhodamine B assay; type: functional; conditions: read-out: GI; summary of the method: as §3
SNB-75 = assay: Growth inhibition of human SNB75 cells at 10 uM after 48 hrs by sulforhodamine B assay; type: functional; conditions: SNB-75, 48 h, read-out: GI; summary of the method: as §1
OVCAR-5 = assay: Growth inhibition of human OVCAR5 cells at 10 uM after 48 hrs by sulforhodamine B assay; type: functional; conditions: OVCAR-5, 48 h, read-out: GI; summary of the method: as §1
CCRF-CEM = assay: Growth inhibition of human CCRF-CEM cells at 10 uM after 48 hrs by sulforhodamine B assay; type: functional; conditions: read-out: GI; summary of the method: as §3
SN12C = assay: Growth inhibition of human SN12C cells at 10 uM after 48 hrs by sulforhodamine B assay; type: functional; conditions: read-out: GI; summary of the method: as §1
[2] = Oral bioavailability in human; type: ADME, organism-based; conditions: in silico prediction
HL-60(TB) = assay: Growth inhibition of human HL-60(TB) cells at 10 uM after 48 hrs by sulforhodamine B assay; type: functional; conditions: HL-60, 48 h, read-out: GI
Summary of the method: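 Single-dose NCI-60 primary screen at 10 µM, 48 h exposure, SRB read-out. Growth percentage of treated versus untreated cells was recorded and given as percent inhibition by subtraction.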

SF-539 = assay: Growth inhibition of human SF539 cells at 10 uM after 48 hrs by sulforhodamine B assay; type: functional; conditions: SF-539, 48 h, read-out: GI; summary of the method: as §1
NCI-H460 = assay: Growth inhibition of human NCI-H460 cells at 10 uM after 48 hrs by sulforhodamine B assay; type: functional; conditions: NCI-H460, 48 h, read-out: GI; summary of the method: as §1
OVCAR-4 = assay: Growth inhibition of human OVCAR4 cells at 10 uM after 48 hrs by sulforhodamine B assay; type: functional; conditions: OVCAR-4, 48 h, read-out: GI; summary of the method: as §1
UO-31 = assay: Growth inhibition of human UO31 cells at 10 uM after 48 hrs by sulforhodamine B assay; type: functional; conditions: UO-31, 48 h, read-out: GI; summary of the method: as §1
SW-620 = assay: Growth inhibition of human SW620 cells at 10 uM after 48 hrs by sulforhodamine B assay; type: functional; conditions: SW-620, 48 h, read-out: GI; summary of the method: as §1

SMILES: O=C(NS(=O)(=O)c1ccc2nc(-c3ccccc3)c(-c3ccccc3)nc2c1)c1ccccc1
- inhibition of growth at 10 µM (SK-OV-3): 12.8%
- inhibition of growth at 10 µM (HCT-15): 44.9%
- inhibition of growth at 10 µM (T47D): 57.5%
- inhibition of growth at 10 µM (HT-29): 48.4%
- inhibition of growth at 10 µM (MOLT-4): 44.9%
- inhibition of growth at 10 µM (SK-MEL-2): 15.8%
- inhibition of growth at 10 µM (NCI-H226): 62%
- inhibition of growth at 10 µM (COLO 205): 19.5%
- inhibition of growth at 10 µM (MDA-MB-435): 12.9%
- inhibition of growth at 10 µM (RPMI-8226): 58.5%
- inhibition of growth at 10 µM (CAKI-1): 7.22%
- inhibition of growth at 10 µM (NCI-H322M): 20.9%
- inhibition of growth at 10 µM (M14): 2.45%
- inhibition of growth at 10 µM (NCI-H522): 23.5%
- inhibition of growth at 10 µM (786-0): 16.5%
- inhibition of growth at 10 µM (SR): 71.1%
- inhibition of growth at 10 µM (KM12): 21%
- inhibition of growth at 10 µM (SNB-19): 22%
- inhibition of growth at 10 µM [1]: 27.5%
- inhibition of growth at 10 µM (OVCAR-3): 19.2%
- inhibition of growth at 10 µM (NCI-H23): 19.6%
- inhibition of growth at 10 µM (HCT-116): 36.7%
- inhibition of growth at 10 µM (ACHN): 11.8%
- inhibition of growth at 10 µM (SNB-75): 34.7%
- inhibition of growth at 10 µM (OVCAR-5): 8.43%
- inhibition of growth at 10 µM (CCRF-CEM): 41.3%
- inhibition of growth at 10 µM (SN12C): 17.4%
- bioavailability [2]: 100%
- inhibition of growth at 10 µM (HL-60(TB)): 49.4%
- inhibition of growth at 10 µM (SF-539): 3.89%
- inhibition of growth at 10 µM (NCI-H460): 32%
- inhibition of growth at 10 µM (OVCAR-4): 16.5%
- inhibition of growth at 10 µM (UO-31): 15.2%
- inhibition of growth at 10 µM (SW-620): 17.4%
